# ChEMBL document CHEMBL1140697, “Synthesis and evaluation in monkey of two sensitive 11C-labeled aryloxyanilide ligands for imaging brain peripheral benzodiazepine receptors in vivo” (J Med Chem, 2008)
# Assays:
# [1] = molecular target: Histamine H4 receptor (Homo sapiens) (UniProt Q9H3N8); assay: Binding affinity to histamine H4 receptor at 10 uM; details: tested as the 11C-labelled form
# How it was run: (§1)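 Run through the NIMH Psychoactive Drug Screening Program (PDSP) broad receptor screen. The test ligand was used at 10 µM, and the read-out was percent displacement of the reference radioligand from each site.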
# [2] = molecular target: 5-hydroxytryptamine receptor 5A (Homo sapiens) (UniProt P47898); assay: Binding affinity to 5HT5A at 10 uM; details: tested as the 11C-labelled form; how it was run: as §1
# [3] = molecular target: 5-hydroxytryptamine receptor 6 (Homo sapiens) (UniProt P50406); assay: Binding affinity to 5HT6 at 10 uM; details: tested as the 11C-labelled form; how it was run: as §1
# [4] = molecular target: Histamine H2 receptor (Homo sapiens) (UniProt P25021); assay: Binding affinity to histamine H2 receptor at 10 uM; details: tested as the 11C-labelled form; how it was run: as §1
# [5] = molecular target: Beta-2 adrenergic receptor (Homo sapiens) (UniProt P07550); assay: Binding affinity to adrenergic beta-2 at 10 uM; details: tested as the 11C-labelled form; how it was run: as §1
# [6] = molecular target: 5-hydroxytryptamine receptor 3A (Homo sapiens) (UniProt P46098); assay: Binding affinity to 5HT3 at 10 uM; details: tested as the 11C-labelled form; how it was run: as §1
# [7] = molecular target: 5-hydroxytryptamine receptor 2B (Homo sapiens) (UniProt P41595); assay: Binding affinity to 5HT2B at 10 uM; details: tested as the 11C-labelled form; how it was run: as §1
# [8] = molecular target: D(4) dopamine receptor (Homo sapiens) (UniProt P21917); assay: Binding affinity to dopamine receptor D4 at 10 uM; details: tested as the 11C-labelled form; how it was run: as §1
# [9] = molecular target: Histamine H3 receptor (Homo sapiens) (UniProt Q9Y5N1); assay: Binding affinity to histamine H3 receptor at 10 uM; details: tested as the 11C-labelled form; how it was run: as §1
# [10] = molecular target: Sodium-dependent noradrenaline transporter (Homo sapiens) (UniProt P23975); assay: Binding affinity to NET receptor at 10 uM; details: tested as the 11C-labelled form; how it was run: as §1
# [11] = molecular target: Alpha-2A adrenergic receptor (Homo sapiens) (UniProt P08913); assay: Binding affinity to adrenergic alpha-2A at 10 uM; details: tested as the 11C-labelled form; how it was run: as §1
# [12] = molecular target: 5-hydroxytryptamine receptor 1B (Homo sapiens) (UniProt P28222); assay: Binding affinity to 5HT1B at 10 uM; details: tested as the 11C-labelled form; how it was run: as §1
# [13] = molecular target: Alpha-2B adrenergic receptor (Homo sapiens) (UniProt P18089); assay: Binding affinity to adrenergic alpha-2B at 10 uM; details: tested as the 11C-labelled form; how it was run: as §1
# [14] = molecular target: Alpha-2C adrenergic receptor (Homo sapiens) (UniProt P18825); assay: Binding affinity to adrenergic alpha-2C at 10 uM; details: tested as the 11C-labelled form; how it was run: as §1
# [15] = molecular target: 5-hydroxytryptamine receptor 2C (Homo sapiens) (UniProt P28335); assay: Binding affinity to 5HT2C at 10 uM; details: tested as the 11C-labelled form; how it was run: as §1
# [16] = molecular target: D(2) dopamine receptor (Homo sapiens) (UniProt P14416); assay: Binding affinity to dopamine receptor D2 at 10 uM; details: tested as the 11C-labelled form; how it was run: as §1
# [17] = molecular target: Alpha-1A adrenergic receptor (Homo sapiens) (UniProt P35348); assay: Binding affinity to adrenergic alpha-1A at 10 uM; details: tested as the 11C-labelled form; how it was run: as §1
# [18] = molecular target: Beta-1 adrenergic receptor (Homo sapiens) (UniProt P08588); assay: Binding affinity to adrenergic […] at 10 uM; details: tested as the 11C-labelled form; how it was run: as §1
# [19] = molecular target: Muscarinic acetylcholine receptor M5 (Homo sapiens) (UniProt P08912); assay: Binding affinity to muscarinic receptor M5 receptor at 10 uM; details: tested as the 11C-labelled form; how it was run: as §1
# [20] = molecular target: Alpha-1B adrenergic receptor (Homo sapiens) (UniProt P35368); assay: Binding affinity to adrenergic alpha-1B at 10 uM; details: tested as the 11C-labelled form; how it was run: as §1
# [21] = molecular target: D(1A) dopamine receptor (Homo sapiens) (UniProt P21728); assay: Binding affinity to dopamine receptor D1 at 10 uM; details: tested as the 11C-labelled form; how it was run: as §1
# [22] = molecular target: Histamine H1 receptor (Homo sapiens) (UniProt P35367); assay: Binding affinity to histamine H1 receptor at 10 uM; details: tested as the 11C-labelled form; how it was run: as §1
# [23] = molecular target: Beta-3 adrenergic receptor (Homo sapiens) (UniProt P13945); assay: Binding affinity to adrenergic beta-3 at 10 uM; details: tested as the 11C-labelled form; how it was run: as §1
# [24] = molecular target: Muscarinic acetylcholine receptor M2 (Homo sapiens) (UniProt P08172); assay: Binding affinity to muscarinic receptor M2 receptor at 10 uM; details: tested as the 11C-labelled form; how it was run: as §1
# [25] = molecular target: 5-hydroxytryptamine receptor 1D (Homo sapiens) (UniProt P28221); assay: Binding affinity to 5HT1D at 10 uM; details: tested as the 11C-labelled form; how it was run: as §1
# [26] = molecular target: D(3) dopamine receptor (Homo sapiens) (UniProt P35462); assay: Binding affinity to dopamine receptor D3 at 10 uM; details: tested as the 11C-labelled form; how it was run: as §1
# [27] = molecular target: 5-hydroxytryptamine receptor 7 (Homo sapiens) (UniProt P34969); assay: Binding affinity to 5HT7 at 10 uM; details: tested as the 11C-labelled form; how it was run: as §1
# [28] = molecular target: 5-hydroxytryptamine receptor 1A (Homo sapiens) (UniProt P08908); assay: Binding affinity to 5HT1A at 10 uM; details: tested as the 11C-labelled form; how it was run: as §1
# [29] = molecular target: Sodium-dependent serotonin transporter (Homo sapiens) (UniProt P31645); assay: Binding affinity to SERT receptor at 10 uM; details: tested as the 11C-labelled form; how it was run: as §1
# [30] = molecular target: Sodium-dependent dopamine transporter (Homo sapiens) (UniProt Q01959); assay: Binding affinity to DAT receptor at 10 uM; details: tested as the 11C-labelled form; how it was run: as §1
# [31] = molecular target: 5-hydroxytryptamine receptor 2A (Homo sapiens) (UniProt P28223); assay: Binding affinity to 5HT2A at 10 uM; details: tested as the 11C-labelled form; how it was run: as §1
# [32] = molecular target: 5-hydroxytryptamine receptor 1E (Homo sapiens) (UniProt P28566); assay: Binding affinity to 5HT1E at 10 uM; details: tested as the 11C-labelled form; how it was run: as §1
# Plasma [33] = assay: Drug level in rhesus monkey plasma assessed as cell distribution; format: ADME, cell-free, Macaca mulatta
# [34] = Stability in monkey whole blood >30 mins; format: ADME, tissue-based, Macaca mulatta; details: rhesus monkey, read-out: Stability
# How it was run: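 The radioligand was incubated with monkey blood for >30 min. Radioactivity extracted from the plasma was analysed by radio-HPLC to give the percentage of unchanged radioligand, reported as mean ± SD.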
# Translocator protein [35] = molecular target: Translocator protein (Homo sapiens, UniProt P30536); assay: Binding affinity to PBR in human mitochondrial tissue
# [36] = Binding affinity to PBR in rhesus monkey mitochondrial tissue; parameters: species or system Macaca mulatta
# How it was run: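 Mitochondrial fractions (rat, rhesus monkey or human) were incubated with [³H]PK 11195 (0.38 nM final) and eight test-ligand concentrations for 2 h at 4 °C. Samples were filtered on PEI-presoaked GF/B filters, washed with ice-cold buffer and counted. Nonspecific binding was taken at the top inhibitor level (0.1–0.3 µM). Triplicate curves were run in two independent experiments. IC₅₀ was converted to K_i by Cheng–Prusoff, using K_D from homologous PK 11195 displacement.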
# [37] = Biodistribution in rhesus monkey plasma free fraction of blood; format: ADME, organism-based, Macaca mulatta
# [38] = Stability in sodium phosphate buffer at pH 7.4 after 2.5 hrs; format: physicochemical; details: read-out: Stability
# How it was run: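 Radioligand stored in 0.15 M sodium phosphate buffer, pH 7.4, for 2.5 h; radiochemical stability measured by radio-HPLC as percent of radioactivity remaining as unchanged radioligand; n = 4.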
# Plasma [39] = assay: Biodistribution in rat plasma at 1.43 mCi, iv after 30 mins; format: ADME, organism-based; details: in vivo, 0.5 h
# How it was run: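 Rats received the ¹¹C-radioligand iv with varying carrier mass (µg/kg) and were sampled 30 min later. Plasma and brain homogenate were extracted into acetonitrile and analysed by reverse-phase radio-HPLC (C18; MeOH/H₂O/Et₃N, 1.5 mL/min), reporting % radioactivity as unchanged radioligand. Extraction recovery was recorded. Replicate HPLC analyses were run on one sample per rat.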
# Plasma [40] = assay: Drug level in rhesus monkey plasma; format: ADME, cell-free, Macaca mulatta
# [41] = Lipophilicity, log D of the compound; format: physicochemical; details: octanol/water
# How it was run: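 The ¹¹C-ligand (~300 µCi) in saline with 5% ethanol was mixed with sodium phosphate buffer (0.15 M, pH 7.4). Six 1 mL aliquots were each vortexed 1 min with buffer-pre-equilibrated n-octanol, centrifuged 1 min, and 200 µL of each phase was γ-counted. Aqueous counts were corrected by radio-HPLC for the unchanged fraction. LogD = log(cpm octanol/corrected cpm aqueous); mean ± SD of six determinations.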
# Translocator protein [42] = molecular target: Translocator protein (Rattus norvegicus, UniProt P16257); assay: Binding affinity to PBR in Sprague-Dawley rat mitochondrial tissue
# Sequence of Translocator protein (Rattus norvegicus, UniProt P16257) (P16257 whole entry, looked up): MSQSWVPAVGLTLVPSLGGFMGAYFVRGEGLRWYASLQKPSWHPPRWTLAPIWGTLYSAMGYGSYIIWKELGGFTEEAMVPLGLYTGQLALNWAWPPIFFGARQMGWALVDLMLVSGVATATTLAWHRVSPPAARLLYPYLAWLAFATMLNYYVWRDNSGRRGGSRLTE
# Sequence of Alpha-2C adrenergic receptor (Homo sapiens) (P18825 whole entry): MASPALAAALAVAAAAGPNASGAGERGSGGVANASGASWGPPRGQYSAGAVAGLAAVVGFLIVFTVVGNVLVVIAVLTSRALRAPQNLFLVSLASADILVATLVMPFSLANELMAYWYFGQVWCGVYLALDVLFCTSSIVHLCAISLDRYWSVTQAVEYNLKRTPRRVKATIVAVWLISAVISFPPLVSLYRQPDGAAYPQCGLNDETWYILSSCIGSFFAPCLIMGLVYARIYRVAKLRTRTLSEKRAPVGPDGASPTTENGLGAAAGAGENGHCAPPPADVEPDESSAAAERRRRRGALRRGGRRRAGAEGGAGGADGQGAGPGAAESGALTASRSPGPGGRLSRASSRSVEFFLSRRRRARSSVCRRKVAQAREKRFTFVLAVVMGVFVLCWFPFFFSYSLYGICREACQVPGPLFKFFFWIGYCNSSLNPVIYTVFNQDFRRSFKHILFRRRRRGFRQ
# Sequence of Sodium-dependent dopamine transporter (Homo sapiens) (Q01959 whole entry): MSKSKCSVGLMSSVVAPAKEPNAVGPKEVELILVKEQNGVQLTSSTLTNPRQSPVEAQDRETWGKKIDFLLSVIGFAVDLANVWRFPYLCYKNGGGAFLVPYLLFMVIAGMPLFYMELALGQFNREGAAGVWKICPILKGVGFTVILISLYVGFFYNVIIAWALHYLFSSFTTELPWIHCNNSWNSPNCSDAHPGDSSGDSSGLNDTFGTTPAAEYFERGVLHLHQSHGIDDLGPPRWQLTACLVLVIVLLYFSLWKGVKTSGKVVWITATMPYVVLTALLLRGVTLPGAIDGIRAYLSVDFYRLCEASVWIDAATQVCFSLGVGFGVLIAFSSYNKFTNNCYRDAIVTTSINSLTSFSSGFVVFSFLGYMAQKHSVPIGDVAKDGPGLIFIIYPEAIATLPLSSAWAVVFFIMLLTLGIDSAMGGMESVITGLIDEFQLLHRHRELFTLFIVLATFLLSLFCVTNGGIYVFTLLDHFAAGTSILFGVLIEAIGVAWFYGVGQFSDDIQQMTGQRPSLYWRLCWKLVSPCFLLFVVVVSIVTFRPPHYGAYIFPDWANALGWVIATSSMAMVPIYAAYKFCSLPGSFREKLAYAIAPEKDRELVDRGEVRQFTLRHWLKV
# Sequence of Alpha-2A adrenergic receptor (Homo sapiens) (P08913 whole entry): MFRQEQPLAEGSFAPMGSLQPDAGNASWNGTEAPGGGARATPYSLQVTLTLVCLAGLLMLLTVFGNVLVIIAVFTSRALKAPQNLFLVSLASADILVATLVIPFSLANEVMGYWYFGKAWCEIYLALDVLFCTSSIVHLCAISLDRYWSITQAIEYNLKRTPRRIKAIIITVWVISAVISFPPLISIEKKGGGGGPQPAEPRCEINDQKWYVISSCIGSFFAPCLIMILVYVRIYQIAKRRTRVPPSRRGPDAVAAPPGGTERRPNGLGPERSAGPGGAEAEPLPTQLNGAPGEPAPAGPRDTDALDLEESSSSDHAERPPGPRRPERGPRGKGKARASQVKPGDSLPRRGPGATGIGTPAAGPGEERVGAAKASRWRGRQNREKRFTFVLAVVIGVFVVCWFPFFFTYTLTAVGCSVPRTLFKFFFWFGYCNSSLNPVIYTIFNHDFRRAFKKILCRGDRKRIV
# Sequence of Sodium-dependent serotonin transporter (Homo sapiens) (P31645 whole entry, looked up): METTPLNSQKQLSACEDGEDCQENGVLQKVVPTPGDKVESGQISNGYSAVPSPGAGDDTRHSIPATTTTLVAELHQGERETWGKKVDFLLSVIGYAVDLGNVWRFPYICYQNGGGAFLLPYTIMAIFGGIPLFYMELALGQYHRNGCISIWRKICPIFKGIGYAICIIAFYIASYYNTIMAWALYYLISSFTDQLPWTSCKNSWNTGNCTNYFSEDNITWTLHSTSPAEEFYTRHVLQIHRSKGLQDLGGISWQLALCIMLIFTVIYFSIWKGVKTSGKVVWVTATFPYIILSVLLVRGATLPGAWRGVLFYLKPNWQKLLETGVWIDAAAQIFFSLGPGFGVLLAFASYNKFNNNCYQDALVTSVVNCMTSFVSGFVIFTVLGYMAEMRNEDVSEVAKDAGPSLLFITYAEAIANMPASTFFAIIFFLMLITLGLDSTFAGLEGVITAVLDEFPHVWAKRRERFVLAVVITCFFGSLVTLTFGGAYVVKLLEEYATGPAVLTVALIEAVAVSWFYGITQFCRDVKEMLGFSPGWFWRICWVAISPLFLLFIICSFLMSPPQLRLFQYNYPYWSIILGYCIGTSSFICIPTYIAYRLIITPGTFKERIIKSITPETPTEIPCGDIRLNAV
# Sequence of Beta-1 adrenergic receptor (Homo sapiens) (P08588 whole entry, looked up): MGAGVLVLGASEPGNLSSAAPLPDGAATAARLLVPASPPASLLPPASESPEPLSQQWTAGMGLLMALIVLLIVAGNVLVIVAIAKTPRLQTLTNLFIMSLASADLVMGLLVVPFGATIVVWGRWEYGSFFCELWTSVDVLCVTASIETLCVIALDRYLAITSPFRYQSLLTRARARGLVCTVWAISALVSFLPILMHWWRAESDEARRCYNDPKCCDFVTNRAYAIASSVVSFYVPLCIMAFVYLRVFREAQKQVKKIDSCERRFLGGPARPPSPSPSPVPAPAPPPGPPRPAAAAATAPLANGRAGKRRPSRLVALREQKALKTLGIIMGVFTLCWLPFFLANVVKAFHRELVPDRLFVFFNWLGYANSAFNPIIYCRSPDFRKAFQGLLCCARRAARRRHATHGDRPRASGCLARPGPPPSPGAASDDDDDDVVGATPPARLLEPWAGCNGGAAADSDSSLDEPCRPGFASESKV
# Sequence of Alpha-1B adrenergic receptor (Homo sapiens) (P35368 whole entry): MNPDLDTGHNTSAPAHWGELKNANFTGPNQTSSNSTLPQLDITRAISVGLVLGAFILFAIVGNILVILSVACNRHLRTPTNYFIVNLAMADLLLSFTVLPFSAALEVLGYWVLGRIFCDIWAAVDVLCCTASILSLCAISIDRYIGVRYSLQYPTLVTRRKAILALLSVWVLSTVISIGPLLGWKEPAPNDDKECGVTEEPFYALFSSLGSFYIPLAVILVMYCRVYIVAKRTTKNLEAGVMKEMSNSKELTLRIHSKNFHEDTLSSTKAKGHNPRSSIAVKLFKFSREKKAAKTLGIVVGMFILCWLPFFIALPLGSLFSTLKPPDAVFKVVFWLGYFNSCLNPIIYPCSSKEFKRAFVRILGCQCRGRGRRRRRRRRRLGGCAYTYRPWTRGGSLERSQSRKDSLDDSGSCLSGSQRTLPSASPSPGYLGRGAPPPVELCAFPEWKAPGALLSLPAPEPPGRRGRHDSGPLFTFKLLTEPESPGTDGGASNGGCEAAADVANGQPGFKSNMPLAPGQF
# Sequence of D(3) dopamine receptor (Homo sapiens) (P35462 whole entry): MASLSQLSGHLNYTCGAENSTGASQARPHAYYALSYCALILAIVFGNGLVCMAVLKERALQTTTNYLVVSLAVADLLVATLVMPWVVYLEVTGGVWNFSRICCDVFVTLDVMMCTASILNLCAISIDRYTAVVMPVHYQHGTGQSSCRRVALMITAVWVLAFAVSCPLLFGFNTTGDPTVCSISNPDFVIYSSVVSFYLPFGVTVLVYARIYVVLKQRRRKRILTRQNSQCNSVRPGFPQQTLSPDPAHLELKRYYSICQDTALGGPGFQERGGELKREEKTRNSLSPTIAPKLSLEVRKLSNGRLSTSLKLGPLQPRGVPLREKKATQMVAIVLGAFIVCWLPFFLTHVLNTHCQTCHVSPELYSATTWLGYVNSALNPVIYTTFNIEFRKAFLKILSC
# Sequence of Beta-2 adrenergic receptor (Homo sapiens) (P07550 whole entry, looked up): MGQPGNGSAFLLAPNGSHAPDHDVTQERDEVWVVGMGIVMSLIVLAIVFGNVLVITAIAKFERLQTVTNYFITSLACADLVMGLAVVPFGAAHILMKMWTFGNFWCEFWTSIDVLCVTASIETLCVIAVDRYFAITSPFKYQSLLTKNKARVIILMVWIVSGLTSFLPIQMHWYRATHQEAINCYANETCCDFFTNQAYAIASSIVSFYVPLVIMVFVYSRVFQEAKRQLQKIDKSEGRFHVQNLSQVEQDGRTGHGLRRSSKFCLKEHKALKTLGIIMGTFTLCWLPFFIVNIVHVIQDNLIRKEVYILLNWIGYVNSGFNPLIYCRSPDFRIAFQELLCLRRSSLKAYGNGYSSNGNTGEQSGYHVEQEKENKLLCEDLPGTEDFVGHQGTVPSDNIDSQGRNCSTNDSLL
# Sequence of 5-hydroxytryptamine receptor 2B (Homo sapiens) (P41595 whole entry): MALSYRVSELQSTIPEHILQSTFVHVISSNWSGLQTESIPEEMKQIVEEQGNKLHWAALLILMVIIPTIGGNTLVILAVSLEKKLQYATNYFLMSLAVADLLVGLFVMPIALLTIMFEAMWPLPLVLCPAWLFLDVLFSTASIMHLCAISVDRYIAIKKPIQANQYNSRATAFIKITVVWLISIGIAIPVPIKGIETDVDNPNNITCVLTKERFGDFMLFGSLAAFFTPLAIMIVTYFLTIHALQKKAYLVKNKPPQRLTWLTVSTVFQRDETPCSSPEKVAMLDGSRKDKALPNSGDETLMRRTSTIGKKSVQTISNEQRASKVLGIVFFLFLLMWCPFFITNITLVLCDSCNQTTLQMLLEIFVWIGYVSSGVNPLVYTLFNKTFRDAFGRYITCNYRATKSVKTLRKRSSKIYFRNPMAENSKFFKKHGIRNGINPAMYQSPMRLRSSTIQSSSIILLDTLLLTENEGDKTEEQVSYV
# Sequence of Translocator protein (Homo sapiens, UniProt P30536) (P30536 whole entry): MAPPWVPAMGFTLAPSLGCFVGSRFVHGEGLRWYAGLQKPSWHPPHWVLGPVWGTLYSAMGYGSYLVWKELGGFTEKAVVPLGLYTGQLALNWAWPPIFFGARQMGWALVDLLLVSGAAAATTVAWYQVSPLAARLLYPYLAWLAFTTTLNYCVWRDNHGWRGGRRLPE
compound,measurement,setting,value
COc1ccccc1CN(C(C)=O)c1cnccc1Oc1ccccc1,Activity,[1],< 50%
same,Activity,[2],< 50%
same,Activity,[3],< 50%
same,Activity,[4],< 50%
same,Activity,[5],< 50%
same,Activity,[6],< 50%
same,Activity,[7],< 50%
same,Activity,[8],< 50%
same,Activity,[9],< 50%
same,Activity,[10],< 50%
same,Activity,[11],< 50%
same,Activity,[12],< 50%
same,Activity,[13],< 50%
same,Activity,[14],< 50%
same,Activity,[15],< 50%
same,Activity,[16],< 50%
same,Activity,[17],< 50%
same,Activity,[18],< 50%
same,Activity,[19],< 50%
same,Activity,[20],< 50%
same,Activity,[21],< 50%
same,Activity,[22],< 50%
same,Activity,[23],< 50%
same,Activity,[24],< 50%
same,Activity,[25],< 50%
same,Activity,[26],< 50%
same,Activity,[27],< 50%
same,Activity,[28],< 50%
same,Activity,[29],< 50%
same,Activity,[30],< 50%
same,Activity,[31],< 50%
same,Activity,[32],< 50%
CC(=O)N(Cc1ccccc1C(=O)O[11CH3])c1ccccc1Oc1ccccc1,Drug uptake,Plasma [33],63.3%
same,remaining at 0.5 h,[34],96.5%
same,Ki,Translocator protein [35],1.4 nM
same,Ki,[36],0.254 nM
same,fraction unbound,[37],0.0015
same,remaining at 2.5 h,[38],99.9%
same,Drug uptake,Plasma [39],3.4%
same,Drug uptake,Plasma [40],36.7%
same,logD,[41],3.9
same,Ki,Translocator protein [42],0.0978 nM
